Results published in ChEMBL document CHEMBL1156540, “Remarkable DNA binding affinity and potential anticancer activity of pyrrolo[2,1-c][1,4]benzodiazepine-naphthalimide conjugates linked through piperazine side-armed alkane spacers” (Bioorg Med Chem, 2008).

Key:
PC-3 = test: Cytotoxicity against human PC3 cells by SRB assay; type: functional, cell-based
Method in brief: (§1)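 Human tumour lines given dose–response treatment, with growth or viability estimated by sulforhodamine B protein staining. IC50 is the dose giving 50% growth inhibition versus untreated controls, read from IC50 graphs. Triplicate wells; each experiment repeated three times.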

HOP-62 = test: Cytotoxicity against human Hop62 cells by SRB assay; type: functional, cell-based; method in brief: as §1
MCF7 = test: Cytotoxicity against human MCF7 cells by SRB assay; type: functional, cell-based; method in brief: as §1
ZR-75-1 = test: Cytotoxicity against human ZR751 cells by SRB assay; type: functional, cell-based; method in brief: as §1
DNA = test: Binding affinity to calf thymus DNA assessed as helix melting temperature at 20 uM after 18 hrs by thermal denaturation assay; type: nucleic-acid assay; settings: Bos taurus
Method in brief: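 Calf thymus duplex DNA (100 µM in phosphate) with ligand at 20 µM (1:5 ligand/DNA molar ratio), added from concentrated DMSO stock into 10 mM sodium phosphate, 1 mM EDTA, pH 7.00. Incubated at 37 °C before melting. Absorbance followed at 260 nm while heating 1 °C/min over 40–95 °C. Tm taken from maxima of d(A260)/dT derivative plots; ΔTm relative to DNA alone.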

A2780 = test: Cytotoxicity against human A2780 cells by SRB assay; type: functional, cell-based; method in brief: as §1
COLO 205 = test: Cytotoxicity against human Colo205 cells by SRB assay; type: functional, cell-based; method in brief: as §1
SiHa = test: Cytotoxicity against human SiHa cells by SRB assay; type: functional, cell-based; method in brief: as §1

SMILES | IC50 (PC-3) [nM] | IC50 (HOP-62) [nM] | IC50 (MCF7) [nM] | IC50 (ZR-75-1) [nM] | ΔTm (DNA) [°C] | IC50 (A2780) [nM] | IC50 (COLO 205) [nM] | IC50 (SiHa) [nM]
COc1cc2c(cc1OCCCCN1CCN(CCN3C(=O)c4cccc5cccc(c45)C3=O)CC1)N=C[C@@H]1CCCN1C2=O | 500 | < 1000 | 500 | < 1000 | 23.9 | 600 | 500 | 800
COc1cc2c(cc1OCCCCN1CCN(CCCCN3C(=O)c4cccc5cccc(c45)C3=O)CC1)N=C[C@@H]1CCCN1C2=O | – | – | – | – | 20.8 | – | – | –
COc1cc2c(cc1O)N=C[C@@H]1CCCN1C2=O | – | – | – | – | 0.7 | – | – | –
COc1cc2c(cc1OCCCN1CCN(CCN3C(=O)c4cccc5cccc(c45)C3=O)CC1)N=C[C@@H]1CCCN1C2=O | 500 | < 1000 | 500 | < 1000 | 26.5 | 500 | 500 | 700
COc1cc2c(cc1OCCCN1CCN(CCCN3C(=O)c4cccc5cccc(c45)C3=O)CC1)N=C[C@@H]1CCCN1C2=O | – | – | – | – | 12.9 | – | – | –
COc1cc2c(cc1OCCCOc1cc3c(cc1OC)C(=O)N1CCC[C@H]1C=N3)N=C[C@@H]1CCCN1C2=O | – | – | – | – | 15.1 | – | – | –
COc1cccc2c1C(=O)c1c(O)c3c(c(O)c1C2=O)C[C@@](O)(C(=O)CO)C[C@@H]3O[C@H]1C[C@H](N)[C@H](O)[C@H](C)O1 [DOXORUBICIN] | – | – | 500 | – | – | – | – | –
COc1cc2c(cc1OCCN1CCN(CCN3C(=O)c4cccc5cccc(c45)C3=O)CC1)N=C[C@@H]1CCCN1C2=O | 800 | 1200 | 1400 | < 1000 | 22.7 | 500 | 1600 | 1000
